Measurements taken from ChEMBL document CHEMBL3286272, “Synthesis, biological, and biophysical studies of DAG-indololactones designed as selective activators of RasGRP” (Bioorg Med Chem, 2014).
Active and inactive are the calls of the source. No cut-off for these calls is given here.

Experiments:
[1] = molecular target: Protein kinase C alpha type (Homo sapiens, UniProt P17252); test: Displacement of [3H]PDBu from recombinant human PKC-alpha after 5 mins by scintillation counting analysis in presence of phosphatidylserine
In short: (§1)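 [3H]PDBu binding competition with 100 μg/ml phosphatidylserine present; PKCα and RasGRP1-C1 assayed at 37°C for stability. Values are mean ± SEM of triplicate independent experiments.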

[2] = molecular target: T1, Ras guanyl-releasing protein 3 (Homo sapiens, UniProt Q8IV61); test: Displacement of [3H]PDBu from recombinant human GFP-tagged RasGRP3 expressed in Escherichia coli BL21 after 5 mins by scintillation counting analysis in presence of phosphatidylserine
T1 sequence (Q8IV61 whole entry): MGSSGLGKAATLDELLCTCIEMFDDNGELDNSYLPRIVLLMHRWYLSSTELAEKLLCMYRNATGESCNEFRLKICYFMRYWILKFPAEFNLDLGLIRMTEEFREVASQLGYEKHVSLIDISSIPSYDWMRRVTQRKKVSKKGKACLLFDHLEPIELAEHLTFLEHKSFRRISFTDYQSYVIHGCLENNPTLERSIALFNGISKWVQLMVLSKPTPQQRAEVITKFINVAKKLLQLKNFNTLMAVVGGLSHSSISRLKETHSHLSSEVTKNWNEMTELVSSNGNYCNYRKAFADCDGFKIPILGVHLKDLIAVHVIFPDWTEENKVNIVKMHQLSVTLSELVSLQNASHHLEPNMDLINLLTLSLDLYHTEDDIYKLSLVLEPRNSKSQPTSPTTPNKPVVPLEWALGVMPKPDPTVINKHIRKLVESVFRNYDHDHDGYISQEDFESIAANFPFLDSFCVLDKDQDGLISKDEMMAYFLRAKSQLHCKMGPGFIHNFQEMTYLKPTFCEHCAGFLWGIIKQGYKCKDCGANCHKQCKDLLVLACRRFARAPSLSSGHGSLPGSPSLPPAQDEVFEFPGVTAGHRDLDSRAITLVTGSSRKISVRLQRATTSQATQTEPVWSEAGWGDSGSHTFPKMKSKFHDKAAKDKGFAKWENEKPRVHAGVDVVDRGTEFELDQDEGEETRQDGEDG
In short: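 Competition for [3H]PDBu binding to RasGRP3 with 100 μg/ml phosphatidylserine present, run at 18°C to optimize stability. Values are mean ± SEM of triplicate independent experiments.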

[3] = organism: Homo sapiens; test: Selectivity ratio of Ki for recombinant human PKC-epsilon to Ki for recombinant human GFP-tagged RasGRP3
[4] = molecular target: T2, RAS guanyl-releasing protein 1 (Homo sapiens, UniProt O95267); test: Displacement of [3H]PDBu from recombinant RasGRP1 C1 domain (unknown origin) after 10 mins by scintillation counting analysis in presence of phosphatidylserine; in short: as §1
T2 sequence (O95267 whole entry): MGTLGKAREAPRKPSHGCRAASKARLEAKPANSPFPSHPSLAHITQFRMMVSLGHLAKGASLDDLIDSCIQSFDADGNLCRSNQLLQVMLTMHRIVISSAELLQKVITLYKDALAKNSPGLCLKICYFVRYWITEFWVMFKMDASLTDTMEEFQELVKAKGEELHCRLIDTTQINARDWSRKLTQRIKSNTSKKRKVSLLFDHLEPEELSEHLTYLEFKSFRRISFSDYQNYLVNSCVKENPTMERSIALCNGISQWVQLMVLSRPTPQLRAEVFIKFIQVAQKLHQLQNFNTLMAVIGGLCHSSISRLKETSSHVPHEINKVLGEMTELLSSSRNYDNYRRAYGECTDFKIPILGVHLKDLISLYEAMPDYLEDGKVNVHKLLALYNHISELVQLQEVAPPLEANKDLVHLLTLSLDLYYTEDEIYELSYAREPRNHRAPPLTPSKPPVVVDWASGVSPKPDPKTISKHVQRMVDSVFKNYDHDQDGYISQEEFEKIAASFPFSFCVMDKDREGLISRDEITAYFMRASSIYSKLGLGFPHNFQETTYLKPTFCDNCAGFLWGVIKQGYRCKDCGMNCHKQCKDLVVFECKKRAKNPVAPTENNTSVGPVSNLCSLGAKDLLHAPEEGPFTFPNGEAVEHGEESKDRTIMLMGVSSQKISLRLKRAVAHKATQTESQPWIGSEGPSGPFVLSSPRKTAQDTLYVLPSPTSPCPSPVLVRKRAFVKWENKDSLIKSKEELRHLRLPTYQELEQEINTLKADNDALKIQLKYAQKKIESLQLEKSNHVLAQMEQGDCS

[5] = organism: Homo sapiens; test: Selectivity ratio of Ki for recombinant human PKC-epsilon to Ki for recombinant RasGRP1 C1 domain (unknown origin)
[6] = molecular target: T3, Ras guanyl-releasing protein 3 (Homo sapiens) (UniProt Q8IV61); test: Activation of RasGRP3 (unknown origin) overexpressed in HEK293 cells assessed as protein phosphorylation at T133 at 0.1 to 30 uM after 30 mins by Western blot analysis; format: cell-based
T3 sequence (whole entry): T1 sequence (Q8IV61 whole entry)

[7] = molecular target: T3, Ras guanyl-releasing protein 3 (Homo sapiens); test: Binding affinity to recombinant human GFP-tagged RasGRP3 expressed in human LNCAP cells assessed as induction of protein translocation from plasma membrane to internal membrane at 10000 nM after 2 to 10 mins by confocal microscopic analysis; format: cell-based
In short: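 LNCaP cells were transiently transfected with human GFP-PKCδ or GFP-RasGRP3 and imaged 24 h later by live confocal microscopy (488 nm excitation) every 30 s for 30 min after 10 μM ligand. Distribution was assessed from representative images. n = 3–6.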

[8] = tested on: Lipid bilayer; test: Binding affinity to […] embedded 9:1 DMPC/DMPG giant vesicle at 2.42 to 6.05 uM by fluorescence anisotropy method
In short: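 Giant vesicles (DMPC/DMPG 9:1, rapid evaporation, 0.1 M sucrose, 0.1 M KCl, 2 mM Tris pH 7.4) were loaded with DPH-TMA at 1.25 μM final for 30 min at room temperature. Compound from DMSO stock was added at 2.42 and 6.05 μM final. Anisotropy was read at 430 nm with 355 nm excitation.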

[9] = Binding affinity to 9:1 DMPG/DMPC giant vesicle at 6.05 uM by fluorescence emission spectra analysis; details: in the assay text read “9:1 DMPC/DMPG” for “9:1 DMPG/DMPC”
In short: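 Intrinsic 1-methylindole emission of 6.05 μM compound in Tris/sucrose/KCl buffer pH 7.4 was recorded at 27°C while titrating with DMPC/DMPG giant vesicles (5–30 μL), with excitation at each compound's own wavelength. Vesicle light scattering was under 5% of the signal.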

[10] = tested on: Lipid bilayer; test: Binding affinity to NBD-PE embedded 9:1 DMPC/DMPG giant vesicle at 6.05 uM by FRET analysis
In short: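 Giant vesicles containing NBD-PE (100:1 phospholipid:fluorophore) were mixed with 6.05 μM compound from DMSO stock in Tris/sucrose/KCl buffer pH 7.4. NBD-PE emission was recorded after excitation at 330–370 nm, the indole excitation range. Triton addition served as the disruption control.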

Row | Structure (SMILES) | Ki [1] [nM] | Ki [2] [nM] | Ratio Ki [3] | Ki [4] [nM] | Ratio Ki [5] | Activity [6] | Activity [7] | Activity [8] | Activity [9] | Activity [10]
1 | CCCC(CCC)C(=O)OCC1(CO)C/C(=C\c2cccc3ccn(C)c23)C(=O)O1 (centres undefined) | 12.9 | 1.12 | 11 | 0.69 | 17 | Active | Active | Active | inactive | Active
2 | CCCC(CCC)C(=O)OCC1(CO)C/C(=C\c2cn(C)c3ccccc23)C(=O)O1 (centres undefined) | 16.2 | 0.33 | 64 | 0.25 | 84 | Active | Active | Active | inactive | inactive
3 | CCCC(CCC)C(=O)OCC1(CO)C/C(=C\c2cccc3c2ccn3C)C(=O)O1 (centres undefined) | 17.8 | 1.63 | 9 | 1.55 | 9.4 | Active | Active | inactive | Active | 
4 | CCCC(CCC)C(=O)OCC1(CO)C/C(=C\c2ccc3ccn(C)c3c2)C(=O)O1 (centres undefined) | 7.5 | 1.22 | 6.6 | 0.87 | 9.3 | Active | Active | Active | Active | Active
5 | CCCC(CCC)C(=O)OCC1(CO)C/C(=C\c2ccc3c(ccn3C)c2)C(=O)O1 (centres undefined) | 8.25 | 0.34 | 6.4 | 0.41 | 5.3 | Active | Active | inactive | inactive | Active
